Measured values from ChEMBL document CHEMBL4513216, “Probing the Open Global Health Chemical Diversity Library for Multistage-Active Starting Points for Next-Generation Antimalarials” (ACS Infect Dis, 2020).

test: Toxicity liver stage against HepG2, at 10uM; type: cell-based; set-up: test concentration 10 uM, cell line HepG2-A16-CD81EGFP; settings: human, HepG2-A16-CD81EGFP cells; read-out: INHIBITION
How it was run: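 Uninfected HepG2-A16-CD81EGFP cells, 3 × 10^3 per well, 1536-well, plated on prespotted compound at 10 μM final, parasite-free screening media added to match infected plates; puromycin 10 μM positive, DMSO 0.5% negative; run in parallel with 48 h PbLuc assay at 37 °C, 5% CO2; viability by CellTiter-Glo luminescence, normalized to controls.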

SMILES | cytotoxicity at 10 µM
Cc1cc2ncn(C(=O)N3CCCC3)c2cc1C | -6.01%
COc1ccc(-c2n[nH]cc2CN2CCSCC2)c(OC)c1 | 6.4%
CC(C)(C)CNC[C@H]1Cn2ccnc2CO1 | -6.17%
O=C1CO[C@H]2CN(C3CCOCC3)C[C@H]2N1Cc1ccncc1 | 5.89%
CN1Cc2cc(F)ccc2N(CC(C)(C)O)CCC1=O | -2.02%
CC(C)(C)CC(=O)N1[C@@H](c2ccco2)[C@@H](CO)C[C@]12CCCCNC2=O | 0.122%
CCNC(=O)N1CC2=CC(C)(C)COc3ccc(OC)c(c32)C1 | 8.47%
CC(C)CCc1n[nH]c(C(=O)O)c1I | -1.93%
COCC(C)NC(=O)c1cn(C(C)C)cc2c(=O)[nH]nc1-2 (configuration not stated) | -12.6%
O=C(Nc1nc2c(s1)CN(C(=O)NCc1cccs1)CC2)C1CC1 | -0.707%
O=C(c1nnn(-c2ccccc2Cl)c1-c1ccccn1)N1CCSCC1 | 4.92%
CC(C)CC(=O)N1CCN(c2cc(N(C)C)cnn2)CC1 | 4.17%
CCOc1ccc(NC(C)=O)cc1S(=O)(=O)Nc1nnc(C)s1 | -17.6%
CC(=O)NCCOc1c(Cl)cccc1Cl | -8.87%
NC(=O)CN1C[C@@H](c2ccccc2F)[C@@]2(CCCCC(=O)N2)C1 | 7.04%
COc1ccc(CN(C)Cc2ccnc(C3CCCO3)n2)cc1 (configuration not stated) | 7.67%
Cc1nn(C)cc1-c1cc(C(=O)NCC(C)(C)c2cccc(F)c2)n[nH]1 | 0.68%
O=C(O)c1ccccc1-n1cc(CN2CCC(c3cc[nH]n3)C2)cn1 (configuration not stated) | 1.1%
CNc1cc(C2CCCN2C(=O)CCc2ccccc2F)ccn1 (configuration not stated) | -2.01%
Cc1ccccc1CN1CCCC1c1cncc(Nc2nncs2)n1 (configuration not stated) | 1.66%
CCC(=O)N1CCN(C)C(=O)C(Cc2ccccc2-c2cccs2)C1 (configuration not stated) | 4.89%
O=C(Cn1c(C(F)F)cc2cccnc21)NC1CCCC1 | -22.2%
Cn1ccnc1CN1CC[C@H](O)[C@@H](n2ccc(=O)[nH]c2=O)CC1 | -9.31%

SMILES | cytotoxicity at 10 µM
Cc1ccc(CC2CCCN(S(C)(=O)=O)C2)nc1 (configuration not stated) | -8.58%
O=C(NC1(C(=O)O)CCCC1)C1Cc2cc(F)ccc2O1 (configuration not stated) | -0.183%
CC1(C)CN(Cc2ccncc2)CCS1(=O)=O | -4.95%
CC(C)CC(=O)NCC(O)c1c(F)cccc1F (configuration not stated) | -2.24%
Nc1nccnc1C(=O)NC1CCCN(Cc2c(F)cccc2F)C1 (configuration not stated) | -2.14%
CN(CCCNC(=O)c1ccc(C#N)cc1)CC(F)(F)F | 5.12%
CC(=O)c1c(F)cccc1NC1CCN(C(=O)CC(C)C)CC1 | 22.6%
COCc1nccc(C2CCCN(Cc3ccc(C#N)cc3F)C2)n1 (configuration not stated) | 27.3%
O=C(C1CC(=O)N(c2ccccc2Br)C1)N1CCCCCC1 (configuration not stated) | 8.52%
Cc1c(CC(=O)N2CCN(C(C)C)CC2)nnn1-c1ccccc1 | -3.64%
COCCc1noc(CN2CCCC2c2noc(C(C)C)n2)n1 (configuration not stated) | -11.5%
Cc1ccc(C(=O)N(C)Cc2cc(Br)cs2)cn1 | 9.06%
CS(=O)(=O)c1ccc(C(=O)N2CCCC(n3cncn3)C2)o1 (configuration not stated) | 7.85%
O=C(CCc1ccccn1)N1CCCC(N2CCNC2=O)C1 (configuration not stated) | 6.99%
CN(CC1(O)CCCC1)C(=O)c1cccc(Nc2cnccn2)c1 | -4.27%
O=C(NC1CCCN(c2ccc(OC(F)F)cc2)C1)c1c[nH]nn1 (configuration not stated) | 24.8%
CN(CC(=O)Nc1cccc(F)c1)Cc1nc(N)nc(N(C)C)n1 | -6.13%
CSCC(C)(O)CNc1cccc(F)c1C(C)=O (configuration not stated) | 2.19%
COc1ccc(CN2CCN(C(C)=O)CC2)cc1SC(F)(F)F | 7.31%
Cc1nnc2n1CC(CNc1ncnc3ccccc13)CC2 (configuration not stated) | -40%
COCCN(Cc1ccco1)Cc1nc(-c2ccsc2)no1 | 1.02%
Cc1ccc(OCCSCCn2nc3ccccn3c2=O)cc1 | 7%
N#CC1(NC(=O)c2ccc(-c3nc(C4CC4)n[nH]3)cc2)CCSC1 (configuration not stated) | 4.39%

SMILES | cytotoxicity at 10 µM
CS(=O)(=O)NCCCNC(=O)c1cccnc1O | -17.7%
CCOC(C)c1nc(CN2CCN(c3nccc(C)n3)CC2)cs1 (configuration not stated) | -8.89%
CCOc1cccc(NS(=O)(=O)c2cc(C)c(C(=O)O)s2)c1 | -5.28%
O=C(NC1CCCC1)NC1CCC(C(=O)N2CCSCC2)CC1 (configuration not stated) | 3.58%
COCCc1noc(CNC2CCCN(c3cccnn3)C2)n1 (configuration not stated) | -13.7%
Cc1ccsc1CN(C)C(=O)Cn1nc(-c2ccc(F)cc2)oc1=O | 1.31%
Cc1ccc(OCCC(=O)NC2CCc3nccn3C2)cc1 (configuration not stated) | -8.15%
COCC1c2nnn(C)c2CCN1C(=O)COc1ccccc1C (configuration not stated) | -100%
Cn1cc(CN2CC[C@H](O)[C@@H]2Cc2ccncc2)cn1 | 3.6%
CC(=O)N1CCC2(CCCN(C(=O)c3ccccc3)C2)C1 (configuration not stated) | 9.52%
O=C1NCC2(CCCN(C(=O)c3csc(-c4cccs4)n3)C2)O1 (configuration not stated) | 0.55%
COc1ncc(C(=O)N(Cc2cnn(C)c2)C(C)C)cn1 | 4.23%
CCc1ccccc1CN1CCn2nc(CNC(C)=O)cc2C1 | 5.18%
NC(=O)c1cc2c(nc1-c1ccc3c(c1)CCO3)CCC2 | -11.3%
O=C(c1cscn1)N1CCCCC1c1nc2cc(F)ccc2[nH]1 (configuration not stated) | 7.59%
CCc1ccc(CN(CCN(C)C)Cc2ccc(C)s2)nc1 | -43%
CCc1nc(CC2CN(c3ncnc4nc(C)cc(C)c34)CCO2)no1 (configuration not stated) | -5.79%
CN(Cc1nc(Cc2cccc(C(F)(F)F)c2)no1)C1CCOCC1 | 6.39%
Cc1nc(CC(C)C)cc(C(=O)N2C[C@@H](N(C)C)[C@H](C(C)C)C2)n1 | 9.26%
CN(C)C(=O)N1CCC(C(=O)N2CCOC(CC3CCCCC3)C2)CC1 (configuration not stated) | 21.3%
CCCc1cc(N2CCC(NC3CCOCC3)CC2)nc(C)n1 | 5.27%
CCCc1cc(C(=O)N2C[C@H]3CCC[C@@]3(CO)C2)[nH]n1 | 10.4%
Cc1nnc(CN2CCN(C)C3(CCNC(=O)CC3)C2)s1 (configuration not stated) | -8.22%

SMILES | cytotoxicity at 10 µM
COCCN(Cc1nccs1)c1nc2c(s1)c(C)nn2C | -47.6%
CCNC(=O)c1cc(OC)c(OC)cc1N(C)S(C)(=O)=O | 1.56%
Cc1cc(C)n(C(=O)Cn2nc(C)c(I)c2C)n1 | -6.52%
CCn1cc(N)c(-c2nnc3n2CCCC3)n1 | -8.72%
Cn1cc(-c2cc(C(F)(F)F)n(CCCN)n2)cn1 | -6.11%
c1cnn(CC2CCCN2Cc2noc(C3CC3)n2)c1 (configuration not stated) | 1.46%
CC(NC(=O)CCn1cccn1)c1ccc2c(c1)OCCO2 (configuration not stated) | -7.79%
CCn1cnnc1C1CCN(C(=O)c2cccc(OC)c2OC)CC1 | -7.96%
Cc1nc2cc(O)nn2c(C)c1CCC(=O)NCCc1ccccc1 | -6.65%
Cc1cc(NC(=O)CN2CCCCC2Cn2nc(C)nc2C)on1 (configuration not stated) | -2.19%
COc1cccc(CN(C)C(=O)NCc2c(C)cc(C)[nH]c2=O)c1 | -7.98%
Cc1ncsc1C(=O)NC1CCN(CC(N)=O)CC1 | -3.54%
Cc1cccc(OCCNC(=O)CN2CCc3cncnc3C2)c1 | -6.65%
Cc1cnc2c(S(=O)(=O)N(C)C3CCS(=O)(=O)C3)cccc2c1 (configuration not stated) | -5.44%
Cc1nc(C)n(CC2CN(Cc3nc4ccccc4n3C)CCO2)n1 (configuration not stated) | -4.68%
O=C(O)c1cc(S(=O)(=O)Nc2cccc(F)c2F)cc2c1OCCO2 | -3.65%
Cc1cc(C(=O)N2CCCN(Cc3nccn3C)CC2)no1 | 0.47%
NC(=O)C1CCN(C(=O)NCCNc2ccccn2)CC1 | -12.8%
CCc1nc(CN(C)C2CCN(CC(=O)N3CCOCC3)C2)no1 (configuration not stated) | -5.32%
O=C(N1CCCC(n2cncn2)C1)C1(c2ccccc2F)CCCC1 (configuration not stated) | -4.24%
CC(C)c1nnc(CN2CCCC(Cn3cncn3)C2)o1 (configuration not stated) | -3.39%
Cc1cc(NC(=O)CN2CCn3c(nnc3C(C)C)C2)n(C)n1 | -5.39%
CC(NCc1ccsc1)c1ccc2c(c1)NC(=O)CO2 (configuration not stated) | -7.6%

SMILES | cytotoxicity at 10 µM
COC(=O)c1cc(C(=O)N2CCC(C)CC2)n(-c2ccccc2)n1 | 0.103%
Cc1cccc2c1CCN(c1cc(N3CCCC3CO)ncn1)C2 (configuration not stated) | -3.44%
Cc1ccc(C(=O)NS(=O)(=O)c2cc(Cl)ccc2Cl)c(=O)[nH]1 | -5.72%
Cn1cc(C(=O)NC2CCN(C(=O)NCCSC(F)(F)F)CC2)cn1 | 2.36%
CCc1nc(CN(Cc2cccs2)CC2CCCO2)no1 (configuration not stated) | 2.26%
CCOc1ncccc1CNC(=O)Nc1ccc(N(C)C)nc1 | -11.8%
CCc1nc(C)c(C(=O)NCCN2CCN(C(C)=O)CC2)s1 | -10.4%
O=C(c1cccnc1N1CCOCC1)N1CCCC1Cn1cccn1 (configuration not stated) | -2.53%
CCC(C)[C@H](N)c1nnc(SCC(=O)Nc2cc(C)ccc2C)o1 (some centres not stated) | -12.7%
Cc1cc(C(=O)N2CCN(C)CC2)nn1CC(=O)NCc1cccs1 | -5.83%
COc1ccc(CN(Cc2cccnc2)CC2CCCO2)c(OC)c1 (configuration not stated) | 1.13%
c1nc2c(c(C3CC3)n1)CCN(Cc1ccc3c(c1)OCO3)CC2 | -17.1%
O=C(c1ccco1)N1CC[C@@H]2CN(C3CCOCC3)CCO[C@@H]2C1 | -112%
Brc1ccc(CNCc2nnc3n2CCCCC3)s1 | -0.254%
c1cnc(NC[C@@H]2CCC[C@@H]3CN(Cc4cccnc4)C[C@@H]32)nc1 | -14.3%
CN(C)CCO[C@@H]1CC[C@H]2[C@H]1OCCN2C(=O)COc1ccccc1 | -4.84%
c1cncc(COCc2nnc3n2CCN(Cc2ccsc2)C3)c1 | -21.6%
CN(Cc1ccccn1)C1CCC[C@@H]2CN(CC3CC3)C[C@H]12 (some centres not stated) | -113%
CCCn1nccc1NC(=O)CN1CCOC(Cn2cc(C)cn2)C1 (configuration not stated) | 1.88%
O=C(NCC1CCCCC1)N1C[C@@H]2C[C@H](C(=O)N3CCOCC3)[C@H](C1)O2 | -99.4%
